pIC50: −log10 of the molar value. One block for each compound: values may come before it.
Legend:
Gerbillinae [1] = assay: Inhibition of GR-73632-induced foot tapping in gerbils at 3 mg/kg, iv after 24 hrs; type: functional; conditions: Gerbillinae, iv, 24 h
Substance-P receptor [2] = target: T1, Substance-P receptor (Homo sapiens, UniProt P25103); assay: Displacement of [125I]-SP from human NK1 receptor expressed in CHO cells
Gerbillinae [3] = assay: Inhibition of GR-73632-induced foot tapping in gerbils at 6 mg/kg, iv after 24 hrs; type: functional
Gerbillinae [4] = assay: Inhibition of GR-73632-induced foot tapping in iv dosed gerbils; type: functional; conditions: for ED50: Gerbillinae, iv, read-out: ID50 (the source's name)
Gerbillinae [5] = assay: Inhibition of GR-73632-induced foot tapping in iv dosed gerbils after 24 hrs; type: functional; conditions: for ED50: Gerbillinae, iv, 24 h, read-out: ID50 (the source's name)
Substance-P receptor [6] = target: T1, Substance-P receptor; assay: Displacement of [125I]-SP from human NK1 receptor expressed in CHO cells at 100 nM
Gerbillinae [7] = assay: Inhibition of GR-73632-induced foot tapping in gerbils at 1 mg/kg, iv; type: functional
[8] = Oral bioavailability in rat; type: ADME, organism-based; conditions: in vivo
[9] = Half life in rat; type: ADME, organism-based; conditions: in vivo
Cavia porcellus = assay: Inhibition of separation-induced vocalizations in po dosed guinea pig after 4 hrs; type: functional; conditions: read-out: ID50 (the source's name)
Outline: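 Guinea pig pups were dosed orally, and separation-induced vocalizations were measured 4 h later. ID50 is given in mg/kg.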

Rhesus monkey = assay: Receptor occupancy at NK1 receptor in iv dosed rhesus monkey brain after 4 hrs; type: functional, Macaca mulatta
Outline: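 Rhesus macaques received a 4-h iv infusion. Brain NK1 receptor occupancy was measured by PET and related to plasma steady-state concentration to estimate 50% and 90% occupancy levels.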

Substance-K receptor = target: T2, Substance-K receptor (Homo sapiens, UniProt P21452); assay: Binding affinity to NK2 receptor
T2 sequence (P21452 whole entry): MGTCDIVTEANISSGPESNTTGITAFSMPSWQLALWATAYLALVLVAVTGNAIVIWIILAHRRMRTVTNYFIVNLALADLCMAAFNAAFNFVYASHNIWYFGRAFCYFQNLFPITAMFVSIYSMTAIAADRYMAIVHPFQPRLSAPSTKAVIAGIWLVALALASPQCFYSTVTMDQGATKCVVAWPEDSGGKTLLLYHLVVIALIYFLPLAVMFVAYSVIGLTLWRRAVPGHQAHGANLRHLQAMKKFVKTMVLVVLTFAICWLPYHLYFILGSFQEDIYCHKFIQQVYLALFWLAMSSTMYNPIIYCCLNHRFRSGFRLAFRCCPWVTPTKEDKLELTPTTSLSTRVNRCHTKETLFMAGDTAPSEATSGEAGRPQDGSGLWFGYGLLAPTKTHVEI

Neuromedin-K receptor = target: T3, Neuromedin-K receptor (Homo sapiens, UniProt P29371); assay: Binding affinity to NK3 receptor
T3 sequence (P29371 whole entry): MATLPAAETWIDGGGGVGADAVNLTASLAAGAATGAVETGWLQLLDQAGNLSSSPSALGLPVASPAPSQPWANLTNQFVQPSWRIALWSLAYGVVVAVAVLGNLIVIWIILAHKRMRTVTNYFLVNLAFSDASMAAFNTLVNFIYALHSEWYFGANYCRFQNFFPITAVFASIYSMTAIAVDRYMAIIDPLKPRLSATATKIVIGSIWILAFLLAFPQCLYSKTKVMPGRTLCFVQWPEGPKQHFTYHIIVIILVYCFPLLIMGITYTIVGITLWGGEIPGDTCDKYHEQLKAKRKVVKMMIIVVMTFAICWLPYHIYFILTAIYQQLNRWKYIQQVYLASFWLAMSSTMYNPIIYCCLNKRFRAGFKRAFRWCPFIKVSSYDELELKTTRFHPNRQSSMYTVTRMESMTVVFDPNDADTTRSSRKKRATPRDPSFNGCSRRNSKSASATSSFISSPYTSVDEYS

[10] = Volume of distribution in rat; type: ADME, organism-based; conditions: in vivo
[11] = Plasma clearance in rat; type: ADME, organism-based
[12] = Volume of distribution in dog; type: ADME, organism-based, Canis lupus familiaris; conditions: in vivo
[13] = Plasma clearance in dog; type: ADME, organism-based, Canis lupus familiaris
[14] = Half life in dog; type: ADME, organism-based, Canis lupus familiaris; conditions: in vivo
[15] = Oral bioavailability in dog; type: ADME, organism-based, Canis lupus familiaris; conditions: in vivo
[16] = Plasma clearance in rhesus monkey; type: ADME, organism-based, Macaca mulatta
[17] = Volume of distribution in rhesus monkey; type: ADME, organism-based, Macaca mulatta; conditions: in vivo
[18] = Half life in rhesus monkey; type: ADME, organism-based, Macaca mulatta; conditions: in vivo
[19] = Oral bioavailability in rhesus monkey; type: ADME, organism-based, Macaca mulatta; conditions: in vivo
Gerbillinae [20] = assay: Inhibition of GR-73632-induced foot tapping in orally dosed gerbils after 1 hr; conditions: po, read-out: ID50 (the source's name)
Gerbillinae [21] = assay: Inhibition of GR-73632-induced foot tapping in orally dosed gerbils after 4 hrs; conditions: po, read-out: ID50 (the source's name)
Gerbillinae [22] = assay: Inhibition of GR-73632-induced foot tapping in gerbils at 2 mg/kg, iv; type: functional

T1 sequence (P25103 whole entry): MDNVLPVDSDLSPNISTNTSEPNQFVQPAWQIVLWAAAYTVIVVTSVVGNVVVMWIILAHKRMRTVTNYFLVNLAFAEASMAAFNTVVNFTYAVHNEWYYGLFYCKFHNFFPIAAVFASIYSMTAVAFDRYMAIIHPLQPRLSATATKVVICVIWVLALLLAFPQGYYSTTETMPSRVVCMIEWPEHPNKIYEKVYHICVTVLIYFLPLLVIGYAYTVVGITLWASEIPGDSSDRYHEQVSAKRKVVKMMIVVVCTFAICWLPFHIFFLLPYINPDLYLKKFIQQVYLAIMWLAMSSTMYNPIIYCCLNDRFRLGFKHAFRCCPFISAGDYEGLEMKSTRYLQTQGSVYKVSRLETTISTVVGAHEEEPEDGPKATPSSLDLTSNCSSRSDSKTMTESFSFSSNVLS

Structure (SMILES): C[C@@H](O[C@@H]1CN(C2=CC(=O)CC(C)(C)C2)C[C@H]1c1ccccc1)c1cc(C(F)(F)F)cc(C(F)(F)F)c1
inhibition in vivo at 3 mg/kg (Gerbillinae [1]): 5%
pIC50 (Substance-P receptor [2]): 9.89

Structure (SMILES): C[C@@H](O[C@@H]1CN(C(=O)C(C)(C)C)C[C@H]1c1ccccc1)c1cc(C(F)(F)F)cc(C(F)(F)F)c1
inhibition in vivo at 6 mg/kg (Gerbillinae [3]): 45%
pIC50 (Substance-P receptor [2]): 9.74

Structure (SMILES): CC(=O)N1CCN(C(=O)N2C[C@@H](O[C@H](C)c3cc(C(F)(F)F)cc(C(F)(F)F)c3)[C@H](c3ccc(F)cc3)C2)CC1
inhibition in vivo at 3 mg/kg (Gerbillinae [1]): 57%
pIC50 (Substance-P receptor [2]): 9.52

Structure (SMILES): CC(=O)N1C[C@@H](O[C@H](C)c2cc(C(F)(F)F)cc(C(F)(F)F)c2)[C@H](c2ccccc2)C1
inhibition in vivo at 6 mg/kg (Gerbillinae [3]): 98%
ED50 (Gerbillinae [4]): 0.6 mg/kg
ED50 (Gerbillinae [5]): 3.2 mg/kg
pIC50 (Substance-P receptor [2]): 10.05

Structure (SMILES): C[C@@H](O[C@@H]1CN(C(=O)[C@@H]2CCC(=O)N2C)C[C@H]1c1ccc(F)cc1)c1cc(C(F)(F)F)cc(C(F)(F)F)c1
inhibition in vivo at 3 mg/kg (Gerbillinae [1]): 100%
ED50 (Gerbillinae [4]): 0.6 mg/kg
ED50 (Gerbillinae [5]): 1.2 mg/kg
pIC50 (Substance-P receptor [2]): 9.92

Structure (SMILES): CC1=C(N2C[C@@H](O[C@H](C)c3cc(C(F)(F)F)cc(C(F)(F)F)c3)[C@H](c3ccc(F)cc3)C2)CCC1=O
inhibition in vivo at 3 mg/kg (Gerbillinae [1]): 67%
pIC50 (Substance-P receptor [2]): 9.89

Structure (SMILES): CC(=O)N1C[C@@H](O[C@@H](C)c2cc(C(F)(F)F)cc(C(F)(F)F)c2)[C@H](c2ccccc2)C1
inhibition (Substance-P receptor [6]): 18%

Structure (SMILES): CCNC(=O)N1C[C@@H](O[C@H](C)c2cc(C(F)(F)F)cc(C(F)(F)F)c2)[C@H](c2ccc(F)cc2)C1
inhibition in vivo at 6 mg/kg (Gerbillinae [3]): 93%
ED50 (Gerbillinae [5]): 1 mg/kg
inhibition in vivo at 1 mg/kg (Gerbillinae [7]): 61%
pIC50 (Substance-P receptor [2]): 10.00

Structure (SMILES): CC(C)C(=O)N1C[C@@H](O[C@H](C)c2cc(C(F)(F)F)cc(C(F)(F)F)c2)[C@H](c2ccc(F)cc2)C1
inhibition in vivo at 6 mg/kg (Gerbillinae [3]): 43%
pIC50 (Substance-P receptor [2]): 9.82

The remaining compounds from weak to strong by pIC50 (Substance-P receptor [2]), led by results:

pIC50 (Substance-P receptor [2]): 9.52
Structure (SMILES): C[C@@H](O[C@@H]1CN(C2=CC(=O)C(O)C2)C[C@H]1c1ccc(F)cc1)c1cc(C(F)(F)F)cc(C(F)(F)F)c1 (stereo in doubt)
inhibition in vivo at 3 mg/kg (Gerbillinae [1]): 95%
ID50 (Gerbillinae [4]): 1.1 mg/kg
ID50 (Gerbillinae [5]): 0.5 mg/kg

pIC50 (Substance-P receptor [2]): 9.74
Structure (SMILES): C[C@@H](O[C@@H]1CN(C2=CC(=O)C(C)(C)CC2)C[C@H]1c1ccccc1)c1cc(C(F)(F)F)cc(C(F)(F)F)c1
inhibition in vivo at 3 mg/kg (Gerbillinae [1]): 12%

pIC50 (Substance-P receptor [2]): 9.80
Structure (SMILES): C[C@@H](O[C@@H]1CN(C(=O)N2CCOCC2)C[C@H]1c1ccccc1)c1cc(C(F)(F)F)cc(C(F)(F)F)c1
inhibition in vivo at 1 mg/kg (Gerbillinae [7]): 40%

pIC50 (Substance-P receptor [2]): 9.92
Structure (SMILES): Cc1cnc(C(=O)N2C[C@@H](O[C@H](C)c3cc(C(F)(F)F)cc(C(F)(F)F)c3)[C@H](c3ccc(F)cc3)C2)cn1
inhibition in vivo at 3 mg/kg (Gerbillinae [1]): 45%

bioavailability [8]: 100%
half-life [9]: 3.6 h
pIC50 (Substance-K receptor): 5.76
pIC50 (Neuromedin-K receptor): < 5.52
Vd [10]: 6.2 L/kg
clearance [11]: 19.6 mL/min/kg
Vd [12]: 1.6 L/kg
clearance [13]: 1 mL/min/kg
half-life [14]: 20 h
bioavailability [15]: 100%
clearance [16]: 4.5 mL/min/kg
Vd [17]: 2.3 L/kg
half-life [18]: 5.7 h
bioavailability [19]: 68%
pIC50 (Substance-P receptor [2]): 9.96
Structure (SMILES): C[C@@H](O[C@@H]1CN(C2=CC(=O)CC2)C[C@H]1c1ccc(F)cc1)c1cc(C(F)(F)F)cc(C(F)(F)F)c1
inhibition in vivo at 3 mg/kg (Gerbillinae [1]): 100%
ED50 (Gerbillinae [4]): 0.1 mg/kg
ED50 (Gerbillinae [5]): 0.045 mg/kg
inhibition in vivo at 1 mg/kg (Gerbillinae [7]): 100%
ED50 (Cavia porcellus): 0.17 mg/kg
Occ50 (Rhesus monkey): 33 ng/mL
Occ90 (Rhesus monkey): 300 ng/mL
ED50 (Gerbillinae [20]): 0.9 mg/kg
ED50 (Gerbillinae [21]): 0.25 mg/kg

pIC50 (Substance-P receptor [2]): 9.96
Structure (SMILES): CNC(=O)N1C[C@@H](O[C@H](C)c2cc(C(F)(F)F)cc(C(F)(F)F)c2)[C@H](c2ccc(F)cc2)C1
inhibition in vivo at 6 mg/kg (Gerbillinae [3]): 77%
ED50 (Gerbillinae [4]): 1 mg/kg
ED50 (Gerbillinae [5]): 3 mg/kg
inhibition in vivo at 2 mg/kg (Gerbillinae [22]): 100%

pIC50 (Substance-P receptor [2]): 10.22
Structure (SMILES): CC(C)NC(=O)N1C[C@@H](O[C@H](C)c2cc(C(F)(F)F)cc(C(F)(F)F)c2)[C@H](c2ccc(F)cc2)C1
inhibition in vivo at 6 mg/kg (Gerbillinae [3]): 86%
ED50 (Gerbillinae [5]): 0.8 mg/kg
inhibition in vivo at 1 mg/kg (Gerbillinae [7]): 64%
